Laboratory results reported in ChEMBL document CHEMBL4428077, “Synthesis and Biological Evaluation of N-((1-(4-(Sulfonyl)piperazin-1-yl)cycloalkyl)methyl)benzamide Inhibitors of Glycine Transporter-1” (J Med Chem, 2016).

How the values were obtained:
[1] = Drug level in Sprague-Dawley rat brain at 10 mg/kg, po qd for 5 days measured 2 hrs post last dose by LC-MS/MS analysis; type: ADME, organism-based; conditions: read-out: Drug uptake
In short: (§1)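 Drug-naive Sprague−Dawley rats (n = 5/group) were dosed orally once daily for 5 days in 5% Solutol plus 20% Captisol in 25 mM PBS, pH 2, and sacrificed 2 h after the last dose. Drug was measured in CSF, brain and plasma; mean ± SEM.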

[2] = Drug level in Sprague-Dawley rat plasma at 3 mg/kg, po qd for 5 days measured 2 hrs post last dose by LC-MS/MS analysis; type: ADME, organism-based; in short: as §1
[3] = Apparent permeability from basolateral to apical side in human Caco2 cells; type: ADME, cell-based; conditions: Caco-2
In short: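 Caco-2 monolayer permeability measured in both the A-to-B and B-to-A directions and reported as P_app (×10⁻⁶ cm/s).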

[4] = Tmax in Sprague-Dawley rat plasma at 10 mg/kg, po administered as single dose by LC-MS/MS analysis; type: ADME, organism-based
In short: (§2)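 Groups of three drug-naive adult male Sprague–Dawley rats, single dose: IV 3.1 μmol/kg in 5% DMSO/10% Solutol in saline (5 mL/kg), or PO 15.7 μmol/kg in 5% Solutol/10% Captisol in 25 mM PBS adjusted to pH 2 with HCl. Plasma concentration–time data give the parameters; mean ± SD.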

[5] = Volume of distribution at steady state in Sprague-Dawley rat at 10 mg/kg, po or 2 mg/kg, iv administered as single dose measured up to 24 hrs post dose by LC-MS/MS analysis; type: ADME, organism-based; conditions: in vivo, read-out: Vdss; in short: as §2
[6] = Volume of distribution at steady state in cynomolgus monkey at 1 mg/kg, iv or 5 mg/kg, po measured up to 12 or 24 hrs post dose by LC-MS/MS analysis; type: ADME, organism-based, Macaca fascicularis; conditions: in vivo, read-out: Vdss
In short: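 Three female cynomolgus monkeys per group, single dose: IV 1.5 μmol/kg in 5% DMSO/10% Solutol in saline, pH 6.5 (2 mL/kg), or PO 7.8 μmol/kg in 5% Solutol in 20% Captisol, 25 mM PBS, pH 2 (5 mL/kg). Parameters come from plasma concentration–time data; mean ± SD.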

[7] = Drug level in po dosed Sprague-Dawley rat brain measured 2 hrs post dose by LC-MS/MS analysis; type: ADME, organism-based; conditions: in vivo
[8] = Drug level in po dosed Sprague-Dawley rat CSF measured 2 hrs post dose by LC-MS/MS analysis; type: ADME, organism-based, Cerebrospinal fluid; conditions: in vivo
[9] = Ratio of drug level in CSF to unbound plasma concentration in Sprague-Dawley rat at 3 to 10 mg/kg, po measured 2 hrs post dose by LC-MS/MS analysis; type: ADME, organism-based; conditions: in vivo
In short: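 Drug-naive male Sprague–Dawley rats (n = 4–5/group) were dosed orally in 5% Solutol/10% Captisol in 25 mM PBS, pH 2, and euthanized by CO2 2 h post-dose. CSF (50–100 μL) was taken from the cisterna magna, and brain and plasma were collected; drug was measured in each matrix. Quantitation limit 1.0 ng/mL.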

[10] = test system: Cynomolgus monkey; test: In vivo inhibition of glycine transporter-1 in cynomolgus monkey assessed as CSF glycine level at 10 mg/kg, po measured up to 24 hrs post dose by LC-MS/MS analysis relative to control; type: functional, Macaca fascicularis; parameters: scale not given: the % may be the effect or the level left
In short: (§3)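 Cynomolgus monkeys, n = 3 per group, given oral doses of 0.4, 1.5, 4.7 or 15.7 μmol/kg. Vehicle was 5% Solutol / 20% Captisol in 25 mM PBS, pH 2. CSF (about 0.30 mL) was drawn through subcutaneous ports with a sterile Huber needle predose and at 0.5, 1, 2, 3, 4, 8, 12 and 24 h. Matched blood was taken at each time. Mean ± SD.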

[11] = test system: Cynomolgus monkey; test: In vivo inhibition of glycine transporter-1 in po dosed cynomolgus monkey assessed as increase in CSF glycine level measured up to 24 hrs post dose by LC-MS/MS analysis; type: functional, Macaca fascicularis; in short: as §3
[12] = Drug level in cynomolgus monkey plasma at 3 mg/kg, po measured at 2 hrs post dose by LC-MS/MS analysis; type: ADME, organism-based, Macaca fascicularis
[13] = Drug level in cynomolgus monkey plasma at 3 mg/kg, po measured at 3 hrs post dose by LC-MS/MS analysis; type: ADME, organism-based, Macaca fascicularis
[14] = Drug level in cynomolgus monkey plasma at 3 mg/kg, po measured at 24 hrs post dose by LC-MS/MS analysis; type: ADME, organism-based, Macaca fascicularis
[15] = Drug level in cynomolgus monkey plasma at 10 mg/kg, po measured at 4 hrs post dose by LC-MS/MS analysis; type: ADME, organism-based, Macaca fascicularis
[16] = Drug level in po dosed cynomolgus monkey plasma measured up to 24 hrs post dose by LC-MS/MS analysis; type: ADME, organism-based, Macaca fascicularis; conditions: in vivo
[17] = Protein binding in monkey plasma; conditions: cynomolgus monkey, read-out: PPB (converted)

In the case of `Cl.Cn1cc(S(=O)(=O)N2CCN(C3(CNC(=O)c4ccc(C(F)(F)F)cc4Cl)CCC(F)(F)CC3)CC2)nn1`, the concentration at 2 h [1] is reported as 69.4 nM and the concentration at 2 h [2] is reported as 122 nM.
`CC(NC(=O)c1ccc(C(F)(F)F)cc1Cl)C1(N2CCN(S(=O)(=O)c3cn(C)nn3)CC2)CCC(F)(F)CC1.Cl` (single isomer, unassigned; (+)) showed a Papp B→A [3] of 47.4 ×10⁻⁶ cm/s, a Tmax [4] of 2.67 h and a Vd [5] of 1.75 L/kg. For the same compound, the Vd [6] was 1.93 L/kg, the Drug uptake [7] was “Dose-dependent effect” and the Drug uptake [8] was “Dose-dependent effect”. For the same compound, the Ratio [9] was > 0.1, the Activity [10] was >300% and the ED200 [11] was 4.7 to 15.7 µmol/kg. The concentration at 2 h [12] was 3.6 ng/mL, the concentration at 3 h [13] was 5.7 ng/mL and the concentration at 24 h [14] was < 1 ng/mL. The concentration at 4 h [15] was 224 ng/mL, the Drug uptake [16] was “Dose-dependent effect” and the fraction unbound [17] was 0.19.
